In ChEMBL document CHEMBL4689842, “EUbOPEN Chemogenomics Library wave 1” (2021):

System: Fibroblast
Assay: Multiplex assay against human fibroblast
Type: toxicity, cell-based
In short: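 Per cents of healthy-nucleus cells form the tubulin, mitochondrial-mass and membrane-permeability phenotype values. Live cells were stained at seeding with Hoechst33342, BioTracker Green Microtubule Cytoskeleton Dye, MitoTracker Red and Annexin V Alexa Fluor 680. After compound addition they were imaged on a CQ1 microscope at 37°C and 5% CO2, and CellPathfinder machine-learning gating split them into Hoechst high-intensity objects or normal cells, normal cells into healthy, pyknosed or fragmented nuclei, and pyknosed cells into mitotic or apoptotic.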

[1] = 12 h, 1 µM, compound concentration 1 uM, replicate 1
[2] = 12 h, 1 µM, compound concentration 1 uM, replicate 2
[3] = 12 h, 10 µM, compound concentration 10 uM, replicate 1
[4] = 12 h, 10 µM, compound concentration 10 uM, replicate 2
[5] = 24 h, 1 µM, compound concentration 1 uM, replicate 1
[6] = 24 h, 1 µM, compound concentration 1 uM, replicate 2
[7] = 24 h, 10 µM, compound concentration 10 uM, replicate 1
[8] = 24 h, 10 µM, compound concentration 10 uM, replicate 2
[9] = 48 h, 1 µM, compound concentration 1 uM, replicate 1
[10] = 48 h, 1 µM, compound concentration 1 uM, replicate 2
[11] = 48 h, 10 µM, compound concentration 10 uM, replicate 1
[12] = 48 h, 10 µM, compound concentration 10 uM, replicate 2

SMILES: COc1cc(-n2cnc3cc(-c4ccc(Cl)cc4)sc3c2=O)ccc1OCCN1CCCC1
- Population Apoptotic (%) [1]: 52%
- Population Fragmented Nuclei (%) [1]: 32%
- Population Healthy Nuclei (%) [1]: 49%
- Population Hoechst High Intensity Objects (%) [1]: 13%
- Population Membrane Permeable-Phenotype (%) [1]: 23%
- Population Mitochondria Different-Phenotype (%) [1]: 13%
- Population Mitotic Cells (%) [1]: 47%
- Population Normal (%) [1]: 86%
- Population Pyknosed Nuclei (%) [1]: 18%
- Population Tubulin-Different-Phenotype (%) [1]: 38%
- Total Cell Count [1]: 121
- Population Apoptotic (%) [2]: 71%
- Population Fragmented Nuclei (%) [2]: 11%
- Population Healthy Nuclei (%) [2]: 77%
- Population Hoechst High Intensity Objects (%) [2]: 16%
- Population Membrane Permeable-Phenotype (%) [2]: 10%
- Population Mitochondria Different-Phenotype (%) [2]: 44%
- Population Mitotic Cells (%) [2]: 28%
- Population Normal (%) [2]: 84%
- Population Pyknosed Nuclei (%) [2]: 11%
- Population Tubulin-Different-Phenotype (%) [2]: 34%
- Total Cell Count [2]: 78
- Population Apoptotic (%) [3]: 62%
- Population Fragmented Nuclei (%) [3]: 33%
- Population Healthy Nuclei (%) [3]: 26%
- Population Hoechst High Intensity Objects (%) [3]: 14%
- Population Membrane Permeable-Phenotype (%) [3]: 21%
- Population Mitochondria Different-Phenotype (%) [3]: 53%
- Population Mitotic Cells (%) [3]: 37%
- Population Normal (%) [3]: 85%
- Population Pyknosed Nuclei (%) [3]: 40%
- Population Tubulin-Different-Phenotype (%) [3]: 87%
- Total Cell Count [3]: 141
- Population Apoptotic (%) [4]: 26%
- Population Fragmented Nuclei (%) [4]: 22%
- Population Healthy Nuclei (%) [4]: 57%
- Population Hoechst High Intensity Objects (%) [4]: 8%
- Population Membrane Permeable-Phenotype (%) [4]: 34%
- Population Mitochondria Different-Phenotype (%) [4]: 93%
- Population Mitotic Cells (%) [4]: 73%
- Population Normal (%) [4]: 91%
- Population Pyknosed Nuclei (%) [4]: 19%
- Population Tubulin-Different-Phenotype (%) [4]: 97%
- Total Cell Count [4]: 75
- Population Apoptotic (%) [5]: 38%
- Population Fragmented Nuclei (%) [5]: 36%
- Population Healthy Nuclei (%) [5]: 47%
- Population Hoechst High Intensity Objects (%) [5]: 17%
- Population Membrane Permeable-Phenotype (%) [5]: 17%
- Population Mitochondria Different-Phenotype (%) [5]: 5%
- Population Mitotic Cells (%) [5]: 61%
- Population Normal (%) [5]: 82%
- Population Pyknosed Nuclei (%) [5]: 15%
- Population Tubulin-Different-Phenotype (%) [5]: 32%
- Total Cell Count [5]: 142
- Population Apoptotic (%) [6]: 62%
- Population Fragmented Nuclei (%) [6]: 16%
- Population Healthy Nuclei (%) [6]: 71%
- Population Hoechst High Intensity Objects (%) [6]: 10%
- Population Membrane Permeable-Phenotype (%) [6]: 6%
- Population Mitochondria Different-Phenotype (%) [6]: 25%
- Population Mitotic Cells (%) [6]: 37%
- Population Normal (%) [6]: 89%
- Population Pyknosed Nuclei (%) [6]: 12%
- Population Tubulin-Different-Phenotype (%) [6]: 21%
- Total Cell Count [6]: 83
- Population Apoptotic (%) [7]: 92%
- Population Fragmented Nuclei (%) [7]: 32%
- Population Healthy Nuclei (%) [7]: 15%
- Population Hoechst High Intensity Objects (%) [7]: 16%
- Population Membrane Permeable-Phenotype (%) [7]: 25%
- Population Mitochondria Different-Phenotype (%) [7]: 43%
- Population Mitotic Cells (%) [7]: 7%
- Population Normal (%) [7]: 83%
- Population Pyknosed Nuclei (%) [7]: 51%
- Population Tubulin-Different-Phenotype (%) [7]: 93%
- Total Cell Count [7]: 125
- Population Apoptotic (%) [8]: 47%
- Population Fragmented Nuclei (%) [8]: 24%
- Population Healthy Nuclei (%) [8]: 52%
- Population Hoechst High Intensity Objects (%) [8]: 14%
- Population Membrane Permeable-Phenotype (%) [8]: 42%
- Population Mitochondria Different-Phenotype (%) [8]: 89%
- Population Mitotic Cells (%) [8]: 52%
- Population Normal (%) [8]: 85%
- Population Pyknosed Nuclei (%) [8]: 23%
- Population Tubulin-Different-Phenotype (%) [8]: 81%
- Total Cell Count [8]: 74
- Population Apoptotic (%) [9]: 81%
- Population Fragmented Nuclei (%) [9]: 39%
- Population Healthy Nuclei (%) [9]: 48%
- Population Hoechst High Intensity Objects (%) [9]: 18%
- Population Membrane Permeable-Phenotype (%) [9]: 9%
- Population Mitochondria Different-Phenotype (%) [9]: 4%
- Population Mitotic Cells (%) [9]: 18%
- Population Normal (%) [9]: 81%
- Population Pyknosed Nuclei (%) [9]: 11%
- Population Tubulin-Different-Phenotype (%) [9]: 22%
- Total Cell Count [9]: 166
- Population Apoptotic (%) [10]: 33%
- Population Fragmented Nuclei (%) [10]: 36%
- Population Healthy Nuclei (%) [10]: 61%
- Population Hoechst High Intensity Objects (%) [10]: 15%
- Population Membrane Permeable-Phenotype (%) [10]: 16%
- Population Mitochondria Different-Phenotype (%) [10]: 3%
- Population Mitotic Cells (%) [10]: 66%
- Population Normal (%) [10]: 84%
- Population Pyknosed Nuclei (%) [10]: 2%
- Population Tubulin-Different-Phenotype (%) [10]: 51%
- Total Cell Count [10]: 160
- Population Apoptotic (%) [11]: 93%
- Population Fragmented Nuclei (%) [11]: 52%
- Population Healthy Nuclei (%) [11]: 26%
- Population Hoechst High Intensity Objects (%) [11]: 37%
- Population Membrane Permeable-Phenotype (%) [11]: 23%
- Population Mitochondria Different-Phenotype (%) [11]: 47%
- Population Mitotic Cells (%) [11]: 6%
- Population Normal (%) [11]: 62%
- Population Pyknosed Nuclei (%) [11]: 20%
- Population Tubulin-Different-Phenotype (%) [11]: 85%
- Total Cell Count [11]: 124
- Population Apoptotic (%) [12]: 63%
- Population Fragmented Nuclei (%) [12]: 36%
- Population Healthy Nuclei (%) [12]: 53%
- Population Hoechst High Intensity Objects (%) [12]: 32%
- Population Mitochondria Different-Phenotype (%) [12]: 30%
- Population Mitotic Cells (%) [12]: 36%
- Population Normal (%) [12]: 67%
- Population Pyknosed Nuclei (%) [12]: 9%
- Total Cell Count [12]: 167
